Laboratory results: ChEMBL document CHEMBL2311299, “New 2-(aryloxy)-3-phenylpropanoic acids as peroxisome proliferator-activated receptor α/γ dual agonists able to upregulate mitochondrial carnitine shuttle system gene expression” (J Med Chem, 2013)
Active and inactive are the calls of the source. The calls are words filed in the database; no cut-off is given here.

What was measured:
[1] = molecular target: T1, Peroxisome proliferator-activated receptor alpha (Homo sapiens) (UniProt Q07869); experiment: Transactivation of GAL4-fused human PPARalpha ligand binding domain expressed in HepG2 cells after 20 hrs by luciferase reporter gene assay relative to WY-14643; type: cell-based
T1 sequence (whole entry): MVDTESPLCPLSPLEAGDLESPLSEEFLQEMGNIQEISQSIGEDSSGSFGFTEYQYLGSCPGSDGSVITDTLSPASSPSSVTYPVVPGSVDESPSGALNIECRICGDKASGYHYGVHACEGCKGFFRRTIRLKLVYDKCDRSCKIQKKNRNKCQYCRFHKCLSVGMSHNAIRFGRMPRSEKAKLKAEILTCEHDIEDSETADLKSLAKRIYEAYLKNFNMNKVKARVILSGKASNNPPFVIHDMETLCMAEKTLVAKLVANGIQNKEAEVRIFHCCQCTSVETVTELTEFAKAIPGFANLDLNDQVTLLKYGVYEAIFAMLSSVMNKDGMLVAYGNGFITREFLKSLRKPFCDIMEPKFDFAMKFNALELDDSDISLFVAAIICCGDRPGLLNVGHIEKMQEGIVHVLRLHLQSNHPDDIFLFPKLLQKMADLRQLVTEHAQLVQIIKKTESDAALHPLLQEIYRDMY
Procedure, shortened: (§1)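 HepG2 cells transiently transfected (calcium phosphate) with Gal4–PPARα-LBD or Gal4–PPARγ-LBD (30 ng), five-Gal4-element TK-luciferase reporter (100 ng) and pCMVβgal (250 ng). 4 h post-transfection, triplicate 20 h ligand treatment up to 10 μM; luciferase read, β-galactosidase measured with ONPG. Efficacy as % of maximal fold induction by Wy-14,643 (α) or rosiglitazone (γ); experiments repeated at least twice.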

[2] = molecular target: T2, Peroxisome proliferator-activated receptor gamma (Homo sapiens, UniProt P37231); experiment: Transactivation of GAL4-fused human PPARgamma ligand binding domain expressed in HepG2 cells after 20 hrs by luciferase reporter gene assay; type: cell-based
T2 sequence (P37231 whole entry): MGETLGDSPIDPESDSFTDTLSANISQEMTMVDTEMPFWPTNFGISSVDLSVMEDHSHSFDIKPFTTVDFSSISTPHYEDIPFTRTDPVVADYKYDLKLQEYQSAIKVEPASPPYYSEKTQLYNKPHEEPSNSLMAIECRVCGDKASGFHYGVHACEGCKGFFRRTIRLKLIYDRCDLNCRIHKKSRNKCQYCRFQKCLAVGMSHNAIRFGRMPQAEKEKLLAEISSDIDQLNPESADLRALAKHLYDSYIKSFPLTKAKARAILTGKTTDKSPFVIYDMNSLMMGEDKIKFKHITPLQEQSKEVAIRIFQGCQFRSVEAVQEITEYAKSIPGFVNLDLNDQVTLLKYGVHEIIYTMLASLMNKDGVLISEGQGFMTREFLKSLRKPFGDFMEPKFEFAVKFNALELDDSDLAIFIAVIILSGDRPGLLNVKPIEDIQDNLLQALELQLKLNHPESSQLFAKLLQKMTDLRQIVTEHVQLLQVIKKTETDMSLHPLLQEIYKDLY

[3] = molecular target: T3, Peroxisome proliferator-activated receptor alpha (Homo sapiens, UniProt Q07869); experiment: Transactivation of GAL4-fused human PPARalpha ligand binding domain expressed in HepG2 cells after 20 hrs by luciferase reporter gene assay; type: cell-based
T3 sequence (Q07869 whole entry): T1 sequence (whole entry)
Procedure, shortened: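 HepG2 cells transiently transfected (calcium phosphate) with Gal4–PPARα-LBD or Gal4–PPARγ-LBD (30 ng), five-Gal4-element TK-luciferase reporter (100 ng) and pCMVβgal (250 ng). 4 h post-transfection, triplicate 20 h ligand treatment up to 10 μM; luciferase read, β-galactosidase measured with ONPG.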

[4] = molecular target: T4, Peroxisome proliferator-activated receptor gamma (Homo sapiens) (UniProt P37231); experiment: Binding affinity to PPARgamma-LBD site B (unknown origin) in presence of (S)-2-(biphenyl-4-yloxy)-3-phenylpropanoic acid at 470 uM after 3 hrs by isothermal titration calorimetry assay
T4 sequence (whole entry): T2 sequence (P37231 whole entry)
Procedure, shortened: (§2)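 ITC at 25 °C on His-tagged PPARγ LBD dialysed into 20 mM Hepes pH 8.0, 1 mM TCEP; DMSO matched (<1%). […] Conditions: ligand 400 μM into 40 μM protein (5); reverse, 400 μM protein into 40 μM ligand (6); 600 μM ligand into 60 μM protein (7); protein 47 μM pre-equilibrated 3 h 1:1 with site-A ligand, titrated with 470 μM ligand (8); reverse titration (9).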

[5] = molecular target: T1, Peroxisome proliferator-activated receptor alpha (Homo sapiens); experiment: Agonist activity at PPARalpha in human HepG2 cells assessed as upregulation of CAC protein expression at 1 uM after 48 hrs by Western blotting analysis relative to control
[6] = molecular target: T1, Peroxisome proliferator-activated receptor alpha (Homo sapiens); experiment: Agonist activity at PPARalpha in human HepG2 cells assessed as upregulation of CPT1 protein expression at 1 uM after 48 hrs by Western blotting analysis relative to control
[7] = molecular target: T1, Peroxisome proliferator-activated receptor alpha (Homo sapiens); experiment: Agonist activity at PPARalpha in human HepG2 cells assessed as upregulation of CAC mRNA expression at 1 uM after 24 hrs by RT-PCR analysis relative to control; type: cell-based
Procedure, shortened: (§3)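 Total RNA from 1 × 10^6 cells, reverse transcribed, CAC or CPT1 transcript quantified by real-time PCR against human actin. Means ± SD of three duplicate independent experiments; one-way ANOVA, Bonferroni test versus control.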

[8] = molecular target: T4, Peroxisome proliferator-activated receptor gamma (Homo sapiens); experiment: Binding affinity to PPARgamma-LBD site A and site B (unknown origin) at 40 uM after 3 hrs by isothermal titration calorimetry assay; procedure, shortened: as §2
[9] = molecular target: T1, Peroxisome proliferator-activated receptor alpha (Homo sapiens); experiment: Agonist activity at PPARalpha in human HepG2 cells assessed as upregulation of CPT1 mRNA expression at 1 uM after 24 hrs by RT-PCR analysis relative to control; type: cell-based
Procedure, shortened: as §3, with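 “Serum-starved HepG2 cells (24 h depletion) exposed for 24 h to 1 μM ligand; untreated cells as control; Wy 14,643 (50 μM) reference. Total” for “Total”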

[10] = molecular target: T4, Peroxisome proliferator-activated receptor gamma (Homo sapiens); experiment: Binding affinity to PPARgamma-LBD site A (unknown origin) at 400 uM after 3 hrs by isothermal titration calorimetry assay; procedure, shortened: as §2
[11] = molecular target: T4, Peroxisome proliferator-activated receptor gamma (Homo sapiens); experiment: Binding affinity to PPARgamma-LBD site B and site C (unknown origin) at 60 uM after 3 hrs by isothermal titration calorimetry assay; procedure, shortened: as §2
[12] = molecular target: T4, Peroxisome proliferator-activated receptor gamma (Homo sapiens); experiment: Transactivation of GAL4-fused human PPARgamma ligand binding domain expressed in HepG2 cells up to 10 uM after 20 hrs by luciferase reporter gene assay; type: cell-based; procedure, shortened: as §1
[13] = molecular target: T4, Peroxisome proliferator-activated receptor gamma (Homo sapiens); experiment: Binding affinity to PPARgamma-LBD site B (unknown origin) at 600 uM after 3 hrs by isothermal titration calorimetry assay; procedure, shortened: as §2

Emax [1]	EC50 [2]	EC50 [3]	Structure (SMILES)	other results
126%	1000 nM	22 nM	O=C(O)[C@H](Cc1ccccc1)Oc1ccc(-c2ccccc2C(F)(F)F)cc1	
116%			O=C(O)[C@H](Cc1ccccc1)Oc1ccc(-c2ccccc2)cc1	
147%			CC(C)c1ccccc1-c1ccc(OC(Cc2ccccc2)C(=O)O)cc1 (single isomer, unassigned; form 1) [listing 1 of 2 here]	Ka [4]: 1.87 ×10⁵ /M; Activity [5]: Active; Activity [6]: Active; fold change (FC) [7]: 1.5; Ka [8]: 3.1 ×10⁵ /M; fold change (FC) [9]: 2.3; Ka [10]: 3.6 ×10⁵ /M
61%	3100 nM	1130 nM	Cc1cc(-c2ccccc2)cc(C)c1O[C@@H](Cc1ccccc1)C(=O)O	
132%	1400 nM	44 nM	O=C(O)[C@H](Cc1ccccc1)Oc1ccc(-c2ccccc2-c2ccccc2)cc1	
	1000 nM	12 nM	CC(C)c1ccccc1-c1ccc(OC(Cc2ccccc2)C(=O)O)cc1 (single isomer, unassigned; form 1) [listing 2 of 2 here]	
69%	460 nM	220 nM	Cc1cccc(-c2ccc(OC(Cc3ccccc3)C(=O)O)cc2)c1 (racemic)	
124%	2300 nM	130 nM	COc1ccccc1-c1ccc(O[C@@H](Cc2ccccc2)C(=O)O)cc1	
143%	1200 nM	12 nM	CCc1ccccc1-c1ccc(O[C@@H](Cc2ccccc2)C(=O)O)cc1	
155%	1360 nM	67 nM	Cc1ccccc1-c1ccc(O[C@@H](Cc2ccccc2)C(=O)O)cc1	
145%			CC(C)c1ccccc1-c1ccc(OC(Cc2ccccc2)C(=O)O)cc1 (single isomer, unassigned; form 2) [listing 1 of 2 here]	Ka [11]: 1.3 ×10⁵ /M; Activity [12]: Active; Ka [13]: 1.34 ×10⁵ /M
73%		280 nM	O=C(O)C(Cc1ccccc1)Oc1ccc(-c2ccccc2CCc2ccccc2)cc1 (racemic)	Activity [12]: Active
123%	2540 nM	230 nM	Cc1cccc(C)c1-c1ccc(O[C@@H](Cc2ccccc2)C(=O)O)cc1	
120%	700 nM	80 nM	Cc1cc(O[C@@H](Cc2ccccc2)C(=O)O)ccc1-c1ccccc1	
			Cc1cccc(Nc2cc(Cl)nc(SCC(=O)O)n2)c1C	Activity [12]: inactive
			CC(C)(Sc1ccc(CCN(CCCCC2CCCCC2)C(=O)NC2CCCCC2)cc1)C(=O)O	Activity [9]: Active
		100 nM	CC(C)c1ccccc1-c1ccc(OC(Cc2ccccc2)C(=O)O)cc1 (single isomer, unassigned; form 2) [listing 2 of 2 here]	
133%	640 nM	31 nM	Cc1ccccc1-c1ccc(O[C@@H](Cc2ccccc2)C(=O)O)cc1C	
68%	700 nM	990 nM	Cc1cc(-c2ccccc2)ccc1O[C@@H](Cc1ccccc1)C(=O)O	
68%	690 nM	120 nM	O=C(O)[C@H](Cc1ccccc1)Oc1ccc(-c2ccccc2F)cc1	
131%		240 nM	CCCc1ccccc1-c1ccc(OC(Cc2ccccc2)C(=O)O)cc1 (racemic)	Activity [12]: Active
50%	2040 nM	2100 nM	Cc1cc(OC(Cc2ccccc2)C(=O)O)cc(C)c1-c1ccccc1 (racemic)	
107%		500 nM	CCCCCc1ccccc1-c1ccc(OC(Cc2ccccc2)C(=O)O)cc1 (racemic)	Activity [12]: Active
74%	590 nM	210 nM	Cc1ccc(-c2ccc(O[C@@H](Cc3ccccc3)C(=O)O)cc2)cc1	
